# Reference: publication PMC6848909 (British Journal of Clinical Pharmacology, 2019)
# Like-named read-outs stand apart in the source and are kept apart here. Marks after values point to notes of the source that are not given here.
# How the values were obtained:
# [1] = type: in vivo, human; details: for Metabolic ratio of AUC0–inf, metabolite/belinostat / Metabolic ratio of Cmax, metabolite/belinostat: Cycle 1 Day −7, geometric mean (geometric SD)
# [2] = Phase 1 safety: adverse events; type: in vivo, human
# [3] = system: solid tumours or lymphomas; test: Tumour response by RECIST 1.1; type: in vivo, human
# Outline: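 CT scans were done at baseline and every 2 cycles, with response per RECIST 1.1. Dosing was IV over 30 min on days 1–5 of 21-day cycles, at doses set by liver-function cohort and dose level, after a single 400 mg/m2 dose on Cycle 1 Day −7. Cohorts were defined by bilirubin and AST relative to ULN.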
# [4] = cited from earlier work
# [5] = cited from earlier work; remark: listed apart in the source
# [6] = patients with hepatocellular carcinoma; cited from earlier work
# [7] = combination with 13‐cis‐retinoic acid; cited from earlier work
# [8] = mild liver dysfunction (n = 25)
# [9] = severe liver dysfunction (n = 15)
# [10] = Dose level 1, mild (n = 9), at least possibly related
# [11] = Dose level 1, moderate (n = 6), at least possibly related
# [12] = Dose level 1, normal (n = 14), at least possibly related
# [13] = Dose level 1, severe (n = 9), at least possibly related
# [14] = Dose level 2, mild (n = 14), at least possibly related
# [15] = Dose level 2, moderate (n = 6), at least possibly related
# [16] = Dose level 2, severe (n = 5), at least possibly related
compound,measurement,setting,value
"O=C(/C=C/c1cccc(S(=O)(=O)Nc2ccccc2)c1)NO[C@@H]1O[C@H](C(=O)O)[C@@H](O)[C@H](O)[C@H]1O [Belinostat glucuronide, belinostat glucuronide]","Metabolic ratio of AUC0–inf, metabolite/belinostat",[1]; [8],21.8 (1.63) ^d
same,"Metabolic ratio of Cmax, metabolite/belinostat",[1]; [8],3.57(1.47) ^c
same,"Metabolic ratio of AUC0–inf, metabolite/belinostat",[1]; normal liver function (n = 14),18.7 (1.63)
same,"Metabolic ratio of Cmax, metabolite/belinostat",[1]; normal liver function (n = 14),3.78 (1.47)
same,"Metabolic ratio of AUC0–inf, metabolite/belinostat",[1]; [9],17.7 (1.91)
same,"Metabolic ratio of Cmax, metabolite/belinostat",[1]; [9],2.85 (1.51)
"O=C(/C=C/c1cccc(S(=O)(=O)Nc2ccccc2)c1)NO [Belinostat, belinostat]",Clearance as % of liver blood flow (extraction),"[1]; normal liver function, clearance 661 mL/min/m^2",76%
same,Increase in half‐life from normal to severe,"[1]; normal vs severe liver dysfunction cohort, not statistically significant",33%
same,Patients with at least 1 grade ≥ 3 adverse event at least possibly related to study drug,"[2]; All dose levels, all patients, n = 66",14 (21.2) number (%) of patients
same,Patients with at least 1 grade ≥ 3 adverse event at least possibly related to study drug,"[2]; All dose levels, mild dysfunction, n = 23",4 (17.4) number (%) of patients
same,Patients with at least 1 grade ≥ 3 adverse event at least possibly related to study drug,"[2]; All dose levels, moderate dysfunction, n = 12",3 (25) number (%) of patients
same,Patients with at least 1 grade ≥ 3 adverse event at least possibly related to study drug,"[2]; All dose levels, normal liver function, n = 14",5 (35.7) number (%) of patients
same,Patients with at least 1 grade ≥ 3 adverse event at least possibly related to study drug,"[2]; All dose levels, severe dysfunction, n = 17",2 (11.8) number (%) of patients
same,Patients with at least 1 grade ≥ 3 adverse event at least possibly related to study drug,"[2]; Dose level 1 (250 mg/m^2), severe dysfunction, n = 9",1 (11.1) number (%) of patients
same,Patients with at least 1 grade ≥ 3 adverse event at least possibly related to study drug,"[2]; Dose level 1 (500 mg/m^2), moderate dysfunction, n = 6",1 (16.7) number (%) of patients
same,Patients with at least 1 grade ≥ 3 adverse event at least possibly related to study drug,"[2]; Dose level 1 (750 mg/m^2), mild dysfunction, n = 9",1 (11.1) number (%) of patients
same,Patients with at least 1 grade ≥ 3 adverse event at least possibly related to study drug,"[2]; Dose level 1 (1000 mg/m^2), normal liver function, n = 14",5 (35.7) number (%) of patients
same,Patients with at least 1 grade ≥ 3 adverse event at least possibly related to study drug,"[2]; Dose level 1, all patients, n = 38",8 (21.1) number (%) of patients
same,"Anaemia, Grade 2",[2]; [10],1 number of patients
same,"Fatigue, Grade 2",[2]; [10],1 number of patients
same,"Fatigue, Grade 3",[2]; [10],1 number of patients
same,"Vomiting, Grade 2",[2]; [10],1 number of patients
same,"Anaemia, Grade 2",[2]; [11],3 number of patients
same,"Fatigue, Grade 2",[2]; [11],1 number of patients
same,"Lymphocyte count decreased, Grade 2",[2]; [11],1 number of patients
same,"Lymphocyte count decreased, Grade 3",[2]; [11],1 number of patients
same,"Anaemia, Grade 2",[2]; [12],1 number of patients
same,"Anaemia, Grade 3",[2]; [12],1 number of patients
same,"Fatigue, Grade 2",[2]; [12],2 number of patients
same,"Fatigue, Grade 3",[2]; [12],1 number of patients
same,"Lymphocyte count decreased, Grade 2",[2]; [12],1 number of patients
same,"Lymphocyte count decreased, Grade 3",[2]; [12],3 number of patients
same,"Nausea, Grade 2",[2]; [12],3 number of patients
same,"Vomiting, Grade 2",[2]; [12],1 number of patients
same,"Fatigue, Grade 2",[2]; [13],1 number of patients
same,"Vomiting, Grade 2",[2]; [13],1 number of patients
same,"Lung infection, Grade 5","[2]; Dose level 1, severe (n = 9), possibly related",1 number of patients
same,Patients with at least 1 grade ≥ 3 adverse event at least possibly related to study drug,"[2]; Dose level 2 (350 mg/m^2), severe dysfunction, n = 8",1 (12.5) number (%) of patients
same,Patients with at least 1 grade ≥ 3 adverse event at least possibly related to study drug,"[2]; Dose level 2 (750 mg/m^2), moderate dysfunction, n = 6",2 (33.3) number (%) of patients
same,Patients with at least 1 grade ≥ 3 adverse event at least possibly related to study drug,"[2]; Dose level 2 (1000 mg/m^2), mild dysfunction, n = 14",3 (21.4) number (%) of patients
same,Patients with at least 1 grade ≥ 3 adverse event at least possibly related to study drug,"[2]; Dose level 2, all patients, n = 28",6 (21.4) number (%) of patients
same,"Anaemia, Grade 2",[2]; [14],3 number of patients
same,"Fatigue, Grade 2",[2]; [14],2 number of patients
same,"Fatigue, Grade 3",[2]; [14],2 number of patients
same,"Lymphocyte count decreased, Grade 2",[2]; [14],4 number of patients
same,"Nausea, Grade 2",[2]; [14],3 number of patients
same,"Vomiting, Grade 2",[2]; [14],1 number of patients
same,"Vomiting, Grade 3",[2]; [14],1 number of patients
same,"Anaemia, Grade 2",[2]; [15],1 number of patients
same,"Bilirubin increased, Grade 2",[2]; [15],1 number of patients
same,"Bilirubin increased, Grade 3",[2]; [15],2 number of patients
same,"Fatigue, Grade 2",[2]; [15],1 number of patients
same,"Fatigue, Grade 3",[2]; [15],2 number of patients
same,"Anaemia, Grade 2",[2]; [16],1 number of patients
same,"Lymphocyte count decreased, Grade 2",[2]; [16],2 number of patients
same,Grade 2 or greater anaemia attributed to the study drug,[2]; all treated patients,17.1%
same,Grade 2 or greater fatigue attributed to the study drug,[2]; all treated patients,21.9%
same,Grade 2 or greater lymphopenia attributed to the study drug,[2]; all treated patients,18.8%
same,Patients with grade ≥ 3 toxicity,[2]; mild cohort (4/23),17.4%
same,DLTs,"[2]; mild cohort, DL 2 (1000 mg/m^2), 6 evaluable patients",no DLTs
same,Patients with grade ≥ 3 toxicity,[2]; moderate cohort (3/12),25%
same,DLTs,"[2]; moderate cohort, DL 2 (750 mg/m^2), 3 evaluable patients",no DLTs
same,Patients with a grade ≥ 3 AE,[2]; normal cohort (5/14),35.7%
same,MTD,"[2]; patients with mild dysfunction, same as recommended phase 2 dose",1000 mg/m^2/day
same,DLTs,"[2]; severe cohort, DL 1 (250 mg/m^2), 6 evaluable patients, grade 5 lung infection",1
same,Complete or partial responses,[3]; any of the 4 cohorts,No complete or partial responses
same,Patients with stable disease,[3]; of 47 patients evaluable for response,28%
same,Patients with stable disease,"[3]; of 47 patients evaluable for response, after the first 2 cycles",13 patients
same,Patients with stable disease,[3]; on DL 1,11 patients
same,Patients with stable disease,[3]; on DL 2,2 patients
same,"Time on study treatment, median",[3]; patients with stable disease,4 21‐day cycles
same,"Time on study treatment, range",[3]; patients with stable disease,2–12 cycles
same,"% of dose by glucuronidation (UGT1A1 and UGT2B7), clinical mass balance",[4],41.4%
same,"% of dose by methylation, clinical mass balance",[4],1.9%
same,Total administered belinostat excreted unchanged in the urine,[4],up to 2%
same,Patients who experienced DLT,[5]; at 1200 mg/m^2/day,3 of 5
same,Recommended phase 2 dose,[5]; days 1–5 of a 21‐day cycle,1000 mg/m^2/day
same,MTD (not reached at highest dose tested),[6],≥ 1400 mg/m^2/day
same,MTD (not reached),[7],≥ 2000 mg/m^2/day
